In ChEMBL document CHEMBL1144069, “Cytotoxic activities of hypocretenolides from Leontodon hispidus” (J Nat Prod, 1999):
Activity calls are given as the source filed them.

Tests used:
Assay type in all cases: functional, cell-based
[1] = test system: ZR-75-1; test: Cytotoxicity against human ZR-75-1 cells at 0.25 to 2.0 uM after 48 hrs by [3H]thymidine incorporation assay
In short: (§1)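 Adherent tumour cells at 1 × 10^6 cells/mL (100 µL per well) overlaid with an equal volume of medium carrying test substance across 0.25–4.00 µM. Medium-only controls. Incubated 24, 48 or 72 h at 37 °C, 5% CO2, then pulsed 24 h with 3H-thymidine and harvested onto glass filters for scintillation counting. Final DMSO 0.1%. Triplicate wells, three days (n = 9). IC50 read graphically from each experiment's dose curve.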

[2] = test system: ZR-75-1; test: Cytotoxicity against human ZR-75-1 cells at 0.25 to 2.0 uM after 24 hrs by [3H]thymidine incorporation assay; in short: as §1
[3] = test system: SW872; test: Cytotoxicity against human SW872 cells at 0.25 to 2.0 uM after 72 hrs by [3H]thymidine incorporation assay; in short: as §1
[4] = test system: OVCAR-3; test: Cytotoxicity against human OVCAR-3 cells at 0.25 to 2.0 uM after 48 hrs by [3H]thymidine incorporation assay
In short: (§2)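 Adherent tumor cells (100 µL at 1 × 10^6 cells/mL) were overlaid with 100 µL of medium containing compound in the 0.25–4.00 µM range (0.1% final DMSO). The medium control had no compound. Cells were incubated for 24, 48 or 72 h at 37 °C and 5% CO2, then pulsed 24 h with 3H-thymidine. They were harvested onto glass filters and counted by liquid scintillation. Three wells per point, on three separate days (n = 9). IC50 was taken graphically.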

[5] = test system: GTB; test: Cytotoxicity against human GTB cells at 0.01 to 2.0 uM after 5 hrs by MTT assay
In short: (§3)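 Leukemic cells at 0.5 × 10^6 cells/mL in RPMI were exposed to 0.01–2.00 µM compound (0.1% final DMSO) at 37 °C and 5% CO2. Viability was measured as MTT formazan, dissolved in DMSO and read at 550 and 630 nm. Three wells per point, on three separate days (n = 9). IC50 was taken graphically from per-experiment dose curves.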

[6] = test system: MCF7; test: Cytotoxicity against human MCF7 cells at 0.25 to 2.0 uM after 48 hrs by [3H]thymidine incorporation assay; in short: as §2
[7] = test system: A-431; test: Cytotoxicity against human A431 cells at 0.25 to 2.0 uM after 72 hrs by [3H]thymidine incorporation assay; in short: as §2
[8] = test system: SK-MEL-28; test: Cytotoxicity against human SK MEL28 cells at 0.25 to 2.0 uM after 48 hrs by [3H]thymidine incorporation assay; in short: as §2
[9] = test system: SK-MEL-28; test: Cytotoxicity against human SK MEL28 cells at 0.25 to 2.0 uM after 72 hrs by [3H]thymidine incorporation assay; in short: as §2
[10] = test system: HEp-2; test: Cytotoxicity against human HEP2 cells at 0.25 to 2.0 uM after 48 hrs by [3H]thymidine incorporation assay; in short: as §2
[11] = test system: A-431; test: Cytotoxicity against human A431 cells at 0.25 to 2.0 uM after 48 hrs by [3H]thymidine incorporation assay; in short: as §2
[12] = test system: MCF7; test: Cytotoxicity against human MCF7 cells at 0.25 to 2.0 uM after 24 hrs by [3H]thymidine incorporation assay; in short: as §2
[13] = test system: SK37; test: Cytotoxicity against human SK37 cells at 0.25 to 2.0 uM after 48 hrs by [3H]thymidine incorporation assay; in short: as §2
[14] = test system: HEp-2; test: Cytotoxicity against human HEP2 cells at 0.25 to 2.0 uM after 72 hrs by [3H]thymidine incorporation assay; in short: as §2
[15] = test system: SW872; test: Cytotoxicity against human SW872 cells at 0.25 to 2.0 uM after 24 hrs by [3H]thymidine incorporation assay; in short: as §1
[16] = test system: OVCAR-3; test: Cytotoxicity against human OVCAR-3 cells at 0.25 to 2.0 uM after 24 hrs by [3H]thymidine incorporation assay; in short: as §2
[17] = test system: ZR-75-1; test: Cytotoxicity against human ZR-75-1 cells at 0.25 to 2.0 uM after 72 hrs by [3H]thymidine incorporation assay; in short: as §1
[18] = test system: SW872; test: Cytotoxicity against human SW872 cells at 0.25 to 2.0 uM after 48 hrs by [3H]thymidine incorporation assay; in short: as §1
[19] = test system: HL-60; test: Cytotoxicity against human HL-60 cells at 0.01 to 2.0 uM after 5 hrs by MTT assay; in short: as §3
[20] = test system: SK-MEL-28; test: Cytotoxicity against human SK MEL28 cells at 0.25 to 2.0 uM after 24 hrs by [3H]thymidine incorporation assay; in short: as §2
[21] = test system: MCF7; test: Cytotoxicity against human MCF7 cells at 0.25 to 2.0 uM after 72 hrs by [3H]thymidine incorporation assay; in short: as §2
[22] = test system: HEp-2; test: Cytotoxicity against human HEP2 cells at 0.25 to 2.0 uM after 24 hrs by [3H]thymidine incorporation assay; in short: as §2
[23] = test system: SK37; test: Cytotoxicity against human SK37 cells at 0.25 to 2.0 uM after 24 hrs by [3H]thymidine incorporation assay; in short: as §2
[24] = test system: SK37; test: Cytotoxicity against human SK37 cells at 0.25 to 2.0 uM after 72 hrs by [3H]thymidine incorporation assay; in short: as §2
[25] = test system: A-431; test: Cytotoxicity against human A431 cells at 0.25 to 2.0 uM after 24 hrs by [3H]thymidine incorporation assay; in short: as §2
[26] = test system: OVCAR-3; test: Cytotoxicity against human OVCAR-3 cells at 0.25 to 2.0 uM after 72 hrs by [3H]thymidine incorporation assay; in short: as §2

Measured: Activity

C=C1C(=O)O[C@]23C[C@H]1CCC(CO[C@H]1O[C@@H](CO)[C@H](O)[C@@H](O)[C@@H]1O)=C2C(=O)C=C3C
inactive: all assays above
